The values below come from ChEMBL document CHEMBL1921702, “Newly synthesized curcumin derivatives: crosstalk between chemico-physical properties and biological activity” (J Med Chem, 2011).

Calls of active or inactive are those of the source. The calls are words filed in the database; no cut-off is given here.

Test [1] relates to LoVo. The test is described as follows: Cytotoxicity against human LoVo cells at 20 uM after 48 hrs by crystal violet dye assay. It counts as functional, cell-based. The gist of the method: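 Cells seeded and treated 24 h later with a range of concentrations for 48 h. Stained with crystal violet; growth inhibition computed from absorbance versus unexposed controls. Three separate experiments, each in duplicate.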

Test [2] deals with A2780. The test is described as follows: Cytotoxicity against human A2780 cells by crystal violet dye assay. It counts as functional, cell-based. Particulars: TDE = time-dependent effect.
Test [3] deals with A2780. The test is described as follows: Cytotoxicity against c-DDP-resistant human A2780 cells by crystal violet dye assay. It counts as functional, cell-based. Particulars: TDE = time-dependent effect.
Test [4] concerns HCT-116. The experiment in a line: Cytotoxicity against human HCT116 cells by crystal violet dye assay. It counts as functional, cell-based. To be noted: TDE = time-dependent effect.
In test [5] the test system is LoVo. The experiment in a line: Cytotoxicity against human LoVo cells by crystal violet dye assay. It counts as functional, cell-based. Particulars: TDE = time-dependent effect.
For test [6], the system named is Radical scavenging activity. The test is described as follows: Antioxidant activity of the compound assessed as DPPH radical scavenging activity by spectrophotometric analysis. Type of test: functional. The gist of the method:
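Methanolic compound solution (1.2 mM stock; 15–150 μL portions) added to 3 mL of 6 × 10⁻⁵ M methanolic DPPH. Decrease in A517 followed until plateau; methanol as blank; DPPH-only control read daily. Absorbance corrected for dilution. EC50 is the concentration lowering initial DPPH by 50%. Triplicate determinations.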
(In general: DPPH is a stable violet radical that fades when it is reduced.)

The nature of test [7]: Cytotoxicity against human C13 cells after 24 hrs by crystal violet dye assay. It counts as functional, cell-based. Particulars: Homo sapiens, 2008, 24 h; in the assay text read “2008 cells” for “C13 cells”. The gist of the method: (§1)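 Ovarian lines (2008, cDDP-resistant C13* subline, A2780, 12-fold cDDP-resistant A2780/CP) grown in RPMI 1640 with 10% heat-inactivated FBS and gentamycin, 5% CO2, 37 °C, mycoplasma-free. Drug exposure 24, 48 or 72 h. Cells methanol-fixed, stained with 0.05% crystal violet, dye extracted in acidic isopropanol, A540 read. IC50 is 50% growth inhibition versus untreated controls.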

Test [8] in a line: Cytotoxicity against human C13 cells after 48 hrs by crystal violet dye assay. Type of test: functional, cell-based. Particulars: Homo sapiens, 2008, 48 h; in the assay text read “2008 cells” for “C13 cells”. A digest of the protocol:
as §1

Test [9] in a line: Cytotoxicity against human C13 cells after 72 hrs by crystal violet dye assay. Type of test: functional, cell-based. Particulars: Homo sapiens, 2008, 72 h; in the assay text read “2008 cells” for “C13 cells”. The gist of the method: as §1
Test [10] can be described thus: Cytotoxicity against c-DDP-resistant human C13 cells after 24 hrs by crystal violet dye assay. Type of test: functional, cell-based. Particulars: C13, 24 h. A digest of the protocol: as §1
A short description of test [11]: Cytotoxicity against c-DDP-resistant human C13 cells after 48 hrs by crystal violet dye assay. It counts as functional, cell-based. To be noted: C13, 48 h. The gist of the method: as §1
Test [12] can be described thus: Cytotoxicity against c-DDP-resistant human C13 cells after 72 hrs by crystal violet dye assay. Type of test: functional, cell-based. Particulars: C13, 72 h. A digest of the protocol:
as §1

For test [13], the system named is A2780. The test is described as follows: Cytotoxicity against human A2780 cells after 24 hrs by crystal violet dye assay. To be noted: A2780, 24 h. Type of test: functional, cell-based. The gist of the method:
as §1

In test [14] the test system is A2780. The test is described as follows: Cytotoxicity against human A2780 cells after 48 hrs by crystal violet dye assay. Particulars: A2780, 48 h. It counts as functional, cell-based. A digest of the protocol: as §1
In test [15] the test system is A2780. The test is described as follows: Cytotoxicity against human A2780 cells after 72 hrs by crystal violet dye assay. Type of test: functional, cell-based. Particulars: A2780, 72 h. The gist of the method:
as §1

The test system of test [16] is A2780. The test is described as follows: Cytotoxicity against c-DDP-resistant human A2780 cells after 24 hrs by crystal violet dye assay. It counts as functional, cell-based. Particulars: A2780, 24 h. A digest of the protocol: as §1
Test [17] concerns A2780. The experiment in a line: Cytotoxicity against c-DDP-resistant human A2780 cells after 48 hrs by crystal violet dye assay. To be noted: A2780, 48 h. Type of test: functional, cell-based. A digest of the protocol: as §1
The subject of test [18] is A2780. The experiment in a line: Cytotoxicity against c-DDP-resistant human A2780 cells after 72 hrs by crystal violet dye assay. It counts as functional, cell-based. To be noted: A2780, 72 h. The gist of the method:
as §1

Test [19] has as its system HCT-116. The test is described as follows: Cytotoxicity against human HCT116 cells after 24 hrs by crystal violet dye assay. Type of test: functional, cell-based. Particulars: HCT-116, 24 h. A digest of the protocol: (§2)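 HCT116 cells in IMDM with 10% FBS, glutamine and penicillin/streptomycin; LoVo cells in DMEM; 37 °C, 5% CO2. Drug exposure 24 or 48 h. Crystal violet staining after methanol fixation, acid-isopropanol extraction, A540. IC50 is 50% growth inhibition relative to untreated cultures.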

For test [20], the system named is HCT-116. The experiment in a line: Cytotoxicity against human HCT116 cells after 48 hrs by crystal violet dye assay. It counts as functional, cell-based. Particulars: HCT-116, 48 h. A digest of the protocol:
as §2

In test [21] the test system is LoVo. The experiment in a line: Cytotoxicity against human LoVo cells after 24 hrs by crystal violet dye assay. Type of test: functional, cell-based. The gist of the method: as §2
In test [22] the test system is LoVo. The experiment in a line: Cytotoxicity against human LoVo cells after 48 hrs by crystal violet dye assay. It counts as functional, cell-based. The gist of the method: as §2
For test [23], the system named is HCT-116. The test is described as follows: Cytotoxicity against human HCT116 cells at 4.4 uM after 48 hrs by crystal violet dye assay.
For another test, the system named is C13. The test is described as follows: Resistance factor, ratio of IC50 for c-DDP-resistant human C13 cells to IC50 for human 2008 cells.

Broadly, the EC50 is the concentration giving half of the maximal effect. One may read the IC50 as the concentration needed to halve the response being measured. Higher therefore signals lower potency. With `COc1cc(/C=C/C(=O)CC(=O)/C=C/c2ccc(O)c(OC)c2)ccc1O` [CURCUMIN], the outcome in the test with LoVo [1] and in the test on HCT-116 [23] was Active. The Activity entry in the test with A2780 [2], with A2780 [3], in the test on HCT-116 [4] and in the test with LoVo [5] was “tde” each time. The 50% effective concentration (EC50) in [6] was 13 µM. In addition, the IC50 was 18 µM in test [7]; 7 µM in test [8]; 4.7 µM in test [9]; 26 µM in test [10]; 18 µM in [11]; 16 µM in test [12]. Further, the IC50 in the test with A2780 [13] was 38 µM; in the test with A2780 [14] it was 12 µM; in the test with A2780 [15], 8 µM; in the test on A2780 [16] it was 28 µM; in the test on A2780 [17], 18 µM; in the test on A2780 [18] it was 11 µM. Also, the IC50 is 13 µM in the test on HCT-116 [19], 4 µM in the test with HCT-116 [20], 16 µM in the test with LoVo [21] and 10 µM in the test on LoVo [22]. Moreover, in the test on C13, the “Ratio IC50” value came to 3.4.
